# Data: PubChem BioAssay
# Unmarked numbers belong to inactive results. Results filed as inconclusive are left out. The source made the active and inactive calls.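 The calls were made as follows, unless noted: active = RAM network inhibition above 8.4% in each of two replicates, 3 SD over the compound average; inconclusive = above 8.4% inhibition in only one replicate; inactive = 8.4% inhibition or less in each replicate.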
# Assays:
# [1] = OD615 S. cerevisiae growth inhibition, permissive medium, pilot counter-assay, permissive growth control for S. cerevisiae lifespan shortening project (AID 705;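 active = growth inhibition above 25% in both replicates, a cutoff set 3 SD above the mean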); conditions: OD615, 24 h, at 10 µM, hits give high values
# Outline: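 Material: engineered DeaD yeast; compound dosing: one dose 10 µM, DMSO 0.25% final; measure: yeast growth inhibition indicated by reduced 24 h OD615; detection: OD615 turbidity read; incubation: cells pre-grown 4 h, then 24 h compound exposure, 30 °C humidified; medium: permissive synthetic complete medium with raffinose and galactose carbon sources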
# [2] = Restrictive medium S. cerevisiae growth inhibition, OD615, pilot screen of yeast lifespan reduction project, restrictive growth control (AID 706;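 active = growth inhibition above a set limit, 3 SD over mean compound inhibition, in both replicates, cut at about 43% in these data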;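 also: modified DeaD lifespan yeast strain shifted to restrictive glucose medium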); conditions: OD615, 48 h, at 10 µM, hits give high values
# Outline: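 material = engineered S. cerevisiae DeaD strain | medium = glucose-based CSMM-D restrictive medium | times = 4 h pre-incubation, 48 h exposure at 30 °C | technique = OD615 absorbance reading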
# [3] = viability gain of MRP-1-high H69AR cells under doxorubicin, pilot screen, MRP-1 activator project, CellTiter-Glo, duplicate (AID 807;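 active = viability increase at or above a cutoff of the median across tested compounds plus 3 SD, cut at about 8.5% in these data, passing the limit was not always enough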;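 also: compound pretreatment 18-22 h then 72 h combined with doxorubicin; 0% = doxorubicin alone and 100% = vehicle without doxorubicin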); conditions: H69AR viability with doxorubicin, CellTiter-Glo luminescence; at 10 µM; hits give high values
# [4] = growth suppression of beta-catenin knockout HCT116, pilot screen, human colon tumor cells (AID 823;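 active = cell viability at or below a set limit in both duplicate runs, the limit being the all-compound median minus 4 SD, cut at about 23% in these data, passing the limit was not always enough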;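 also: 0% = wells killed by 20 µM Hyamine and 100% = untreated DMSO cell wells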); conditions: CellTiter-Glo, 60 h, at 10 µM, hits give low values
# [5] = growth suppression of PTEN-deleted HCT116, pilot screen, cell-based, HCT116 clonal line, CellTiter-Glo (AID 824;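 active = viability at or below 27.92% in each of two runs, the all-compound median minus 4 SD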;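 also: 0% = 20 µM Hyamine control and 100% = vehicle cell control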); conditions: 60 h, at 10 µM, hits give low values
# [6] = inhibitors of the yeast RAM network, pilot screen, dse1pr::URA3 reporter, 5-FOA selection (AID 869;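 active = inhibition over a set limit, the all-compound mean plus 3 SD, in both replicate runs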;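 also: 0% = DMSO wells with no growth and 100% = 10 µM 1-NA-PP1 with full growth; RAM network block rescues cells from 5-FOA so hits raise OD615 growth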); conditions: S. cerevisiae dse1pr::URA3 5-FOA growth, OD615, 2 d; at 10 µM; hits give high values; strain carries analog-sensitive mutant Cbk1 kinase
# [7] = RAM signaling pathway blockade in yeast – S. cerevisiae, Pdr1DBD-CYC8 efflux-inhibited sensitized strain, primary screen (AID 1298);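 also: 0% = DMSO untreated cells without growth and 100% = 10 µM 1-NA-PP1 full growth; higher means more yeast growth rescued from 5-FOA killing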; conditions: S. cerevisiae cbk1-as DSE1-URA3 strain, 5-FOA growth OD615, 2 d; at 50 µM; hits give high values
Compound,growth inhibition [1],growth inhibition [2],viability increase [3],viability [4],viability [5],inhibition [6],RAM network inhibition [7]
CC(=O)Nn1cc2c(c1-c1ccccc1)c(=O)n(C)c(=O)n2C,-10%,-3.13%,1.16%,93%,87.2%,1.5%,3.01%
O=C(CN1CCN(Cc2ccc(F)cc2)C1=O)NCc1cccs1,-6.23%,-1.7%,1.33%,99.5%,94.1%,0.97%,2.12%
O=C(NCc1ccc(Cl)cc1)C1CCCN(S(=O)(=O)c2cnc[nH]2)C1 (centres undefined),1.47%,-8.94%,1.36%,106%,92.4%,2.04%,1.09%
CC1CCCC(NC(=O)c2ccc(CNc3c(N4CCCC4)c(=O)c3=O)cc2)C1C (centres undefined),-6.62%,2.02%,-2.4%,90.7%,84.4%,2.51%,2.5%
OC(COc1ccccc1)Cn1cc(Br)cn1 (centres undefined),-3.63%,-8.39%,-0.64%,106%,96.1%,1.23%,0.93%
O=C(Nc1nc2c(s1)COc1ccccc1-2)c1cccs1,0.91%,-0.5%,-4.13%,72.2%,71%,1.43%,3.54%
CC(=O)C1C(c2ccc(Cl)cc2)NC(=O)NC1(O)C(F)(F)F (centres undefined),-9.25%,-12%,-0.16%,103%,101%,0.825%,3.45%
CCOC(=O)Nc1sc(NS(=O)(=O)c2ccccc2)nc1C,-10.4%,3.58%,-0.61%,105%,104%,0.295%,2.87%
CC(=O)c1ccc(NC(=O)CSC(C)C)cc1,-0.135%,-18.6%,-0.64%,102%,97.9%,1.36%,0.37%
COc1ccc(NC(=O)c2c(-c3ccccc3)noc2C)c(OC)c1,-16%,-30.3%,-1.79%,97.4%,92.6%,0.895%,3.75%
CCOC(=O)c1cnc2c(Cl)cc(Cl)cc2c1NCCOCCO,1.23%,-11.6%,-5.62%,81.8%,74.4%,-0.09%,2.56%
O=C(NC1CCCc2ccccc21)c1cccnc1 (centres undefined),-4.71%,-1.41%,-1.04%,91.4%,93%,1.98%,0.22%
O=C(CSc1nc2c(c(=O)n1-c1ccc(Cl)cc1)SCC2)Nc1nccs1,-2.95%,-4.84%,-2.93%,82.5%,78.4%,3.08%,5.03%
CCNc1nnc(-c2ccccc2OC)s1,-2.37%,3.71%,-0.41%,96%,103%,-0.485%,5.21%
CCN(Cc1ccccc1)C(=O)CSc1nc(C)cc(C)c1C#N,-12.8%,-2.79%,4.58%,104%,87.3%,2.48%,0.99%
CC1=C(C(=O)N2CCOCC2)C(c2cccs2)NC(=O)N1 (centres undefined),1.45%,-1.81%,-0.8%,99.8%,99.9%,1.26%,3.01%
Cn1c(NC(=O)c2ccccc2F)cc(=O)n(C)c1=O,-0.14%,-2.47%,0.23%,101%,106%,0.595%,-1.63%
CCn1c(C(=O)NC(C)c2ccc3c(c2)OCCO3)cc2sccc21 (centres undefined),-7.09%,-9.22%,-0.14%,96.1%,82%,1.62%,3.22%
Cc1cc(C)nc(SCc2ccccc2C#N)n1,-9.81%,-6.26%,-0.49%,98.8%,98%,0.705%,9.71%

Compound,growth inhibition [1],growth inhibition [2],viability increase [3],viability [4],viability [5],inhibition [6],RAM network inhibition [7]
CN(C)CCNc1ncnc2c1cnn2-c1ccc(Cl)cc1,-13.2%,-3.57%,-7.01%,4.33% (active),4.63% (active),1.62%,3.07%
Clc1ccc(-c2noc(COc3ccccc3)n2)cc1,-3.93%,14.3%,2.15%,101%,95.6%,0.745%,9.14%
O=C1CC(c2cccnc2)c2cc3c(cc2N1)OCCO3 (centres undefined),2.41%,-0.935%,-2.86%,91.5%,91.9%,2.35%,2.43%
CCCc1cc(=O)[nH]c(SCC(=O)NC2CCCCC2)n1,2.37%,0.01%,-1.41%,89.5%,94.8%,0.82%,0.46%
Cc1sc2nc(CSc3nnc(Cc4cccs4)n3C3CCCCC3)[nH]c(=O)c2c1C,10.9%,27.6%,3.27%,92.8%,90%,3.25%,4.25%
CCCCNC(=O)c1cc2c(-c3ccc(Cl)cc3)nn(C)c2s1,3.71%,6.75%,-5.53%,89.9%,88.7%,3.1%,4.05%
Cc1oc(-c2ccc(Cl)cc2)nc1CS(=O)CC(=O)NCCN1CCCC1 (centres undefined),-4.58%,-1.17%,-1.14%,91.1%,91.4%,1.06%,8.14%
CCCN1CCN(CCCNC(=O)Cn2cc3c(n2)CCCC3)CC1,-3.77%,-2.67%,-0.96%,101%,91%,0.27%,3.05%
CCCCCCNS(=O)(=O)c1nc2nc(C)cc(C)n2n1,-15.4%,-13.1%,2.63%,104%,104%,1.35%,1.21%
COCc1cc(C)nc(N2CCOCC2)c1C#N,-14.3%,3.52%,-0.86%,103%,101%,1.35%,5.54%
Cc1ccc2[nH]c(=O)c3cc(C(=O)N4CCN(C(=O)c5ccco5)CC4)sc3c2c1,5.33%,7.05%,-3.84%,99%,92.3%,1.16%,7.89%
CC1(C)CC(=O)C2=C(C1)OC(N)=C(C#N)C2c1ccc(OC(=O)N2CCOCC2)cc1 (centres undefined),-8.71%,-10.3%,-1.1%,100%,105%,1.12%,0.1%
Cc1cc(C)nc(SCC(=O)OCN2C(=O)c3ccccc3C2=O)n1,-19.7%,-18.3%,-1.63%,91.6%,91.6%,0.15%,3.15%
Cc1oc2c(O)c(O)ccc2c(=O)c1-c1ccccc1,-4.7%,1.24%,3.12%,95.1%,90.3%,-0.32%,-0.2%
O=C1CCC(=O)N1c1ccc(CSc2nnnn2C2CCCCC2)cc1,-0.7%,4.66%,0.3%,103%,97.6%,-0.145%,1.92%
CC1CCN(C(=O)CSc2nnc(Cn3c(=O)sc4ccccc43)n2C)CC1,-3.65%,-5%,-0.3%,121%,112%,0.075%,3.13%
COc1ccc(S(=O)(=O)Nc2ccc3c(c2)OCO3)cc1C(=O)O,-4.6%,-5.47%,-1.95%,93.5%,94.5%,0.425%,3.99%
CCN1CCN(c2cc(=O)n(C3CCCCC3)c(=O)[nH]2)CC1,-13.3%,-10.1%,0.11%,104%,102%,1.2%,2.53%
